# Assay outcomes from PubChem BioAssay.
# TAAR1 agonist: human TAAR1 agonism. AID 624467. activation, % at 3 µM. CHO RD-HGA16 TAAR1, Fluo-8 calcium fluorescence; vehicle wells 0%, saturating PEA agonist 100%. 360,000 compounds, 0.99% hits;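 active = activation above the mean activation of all test compounds in the run plus 3 SD, cut at about 38% in these data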
#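 Benchmarks: low control DMSO, high control PEA (EC100); System: CHO RD-HGA16 cells carrying human TAAR1 plus Gα16; Detection: Fluo-8 fluorescence, 5 s baseline then 140 s kinetic read; Schedule: 17-24 h plating, Fluo-8 75 min 37 °C, 30 min RT; Read-out basis: % activation from peak over basal fluorescence ratio, DMSO-to-PEA scaled.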
# TAAR1 antagonist: human TAAR1 antagonism; CHO RD-HGA16 TAAR1, Fluo-8 calcium fluorescence, antagonist; inhibition, % at 3 µM; 360,000 compounds, 1.5% hits; AID 624466;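 active = inhibition above a per-plate cutoff, the mean inhibition of test compounds on that plate plus 3 SD, cut at about 49% in these data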;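 note: 0% = DMSO plus EC80 beta-PEA response and 100% = DMSO alone without agonist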
#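 Test system – hTAAR1-expressing CHO RD-HGA16 cells, Gα16-coupled · Also added – β-PEA at EC80 concentration, post-compound challenge · Compound – 3 µM, single point · Incubation – dye loading 75 min at 37 °C, then 30 min room temperature · Measured by – Fluo-8 intracellular calcium dye fluorescence, real-time kinetic reads · Benchmarks – vehicle and agonist controls · Replicates – singlicate, one well per test compound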
# CHO parental Ca: counter-screen: ATP calcium response change in parental CHO cells; parental CHO-K1, ATP-induced calcium, Fluo-8 fluorescence; inhibition, % at 5.6 µM; 330,000 compounds, 0.63% hits;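 active = inhibition above that plate's mean sample inhibition plus 3 SD, cut at about 26% in these data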;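 note: 0% = ATP-challenged DMSO wells and 100% = DMSO wells without ATP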
#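 Measured by: calcium-sensitive Fluo-8 fluorescence / Test system: CHO parental line / Controls: ATP-challenged DMSO wells low, unchallenged DMSO wells high / Measure: % inhibition / Compound: single nominal dose of 5.6 µM per compound / Replicates: single well per compound, no replicates / Reagent: ATP as calcium-mobilizing challenge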
# OX1R antag-1: blocks the human orexin 1 receptor | AID 485270 | 330,000 compounds, 1.8% hits | inhibition, % at 6.6 µM | OX1R-expressing cells, FRET antagonist read-out | O43613; in the data active = inhibition mostly above about 38%, no sharp cut-off; inactive = mostly below about 40%;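 note: 0% = agonist challenge alone and 100% = reference antagonist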
# OX1R antag-2: blocks the human orexin 1 receptor; O43613; inhibition, % at 5 µM; 330,000 compounds, 0.43% hits; AID 434989; CHO/OX1R cells, Fluo-8 calcium fluorescence, orexin A;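 active = inhibition above its plate's threshold, mean inhibition of all tested compounds on the plate plus 3 SD, cut at about 37% in these data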;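 note: 0% = orexin A challenge wells and 100% = SB-334867-A antagonist wells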
# NTR1 ag: NTR1 (human) agonism; NTR1-U2OS beta-arrestin-GFP spot imaging, agonist mode; AID 493036; activation, % at 20 µM; 330,000 compounds, 0.17% hits; P30989;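 active = activation at or above 40% of the spot to cytoplasm intensity ratio, with at least 20 cells analyzed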;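 note: 0% = DMSO without peptide and 100% = 100 nM NTR1 peptide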
# Target sequence (P30989 whole entry, looked up): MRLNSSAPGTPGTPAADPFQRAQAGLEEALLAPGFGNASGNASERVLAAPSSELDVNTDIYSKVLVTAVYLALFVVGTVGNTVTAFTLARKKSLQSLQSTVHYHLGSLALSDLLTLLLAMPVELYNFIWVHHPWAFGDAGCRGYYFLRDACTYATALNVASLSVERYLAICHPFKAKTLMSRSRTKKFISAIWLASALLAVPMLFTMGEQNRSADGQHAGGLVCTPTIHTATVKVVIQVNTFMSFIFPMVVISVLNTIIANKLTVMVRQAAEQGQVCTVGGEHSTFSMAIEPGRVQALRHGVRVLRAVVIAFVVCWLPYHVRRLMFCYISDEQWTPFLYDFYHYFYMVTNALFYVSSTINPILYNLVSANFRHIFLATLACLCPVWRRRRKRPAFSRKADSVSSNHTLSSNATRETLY
# OX1R HTRF conf: confirmation of human orexin 1 receptor antagonists, HTRF format; shares compounds with OX1R antag-1; OX1R-expressing cells, HTRF antagonist assay; inhibition, % at 6.6 µM; 1,800 compounds, 49% hits; AID 492964; in the data active = inhibition above about 55%;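 note: CHO cells expressing OX1R stimulated with orexin A at about EC80; 0% = agonist challenge alone and 100% = reference antagonist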
# CHO-K1 HTRF: signal in parental CHO-K1 cells, OX1R antagonist counter-screen; shares compounds with OX1R antag-1; HTRF counterscreen; inhibition, % at 6.6 µM; 1,800 compounds, 48% hits; AID 493232; in the data active = inhibition above about 17%;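 note: 0% = agonist challenge with vehicle and 100% = vehicle alone without agonist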
# An asterisk follows results filed as active; / = no result shown; + = active, no number. Sampled rows, rich in hits. Any-hit rate of the full collection: about 4%.
SMILES,TAAR1 agonist,TAAR1 antagonist,CHO parental Ca,OX1R antag-1,OX1R antag-2,NTR1 ag,OX1R HTRF conf,CHO-K1 HTRF
O=[N+]([O-])c1ccc(N(CC(O)CN2CCCCC2)S(=O)(=O)c2ccccc2)cc1 (stereo not drawn),1,-4,-16,27,-11,1,/,/
COc1cc(N/C(=C\C(=O)c2ccccc2)c2ccccc2)ccc1Cl,1,-10,/,/,/,/,/,/
COc1ccc2nc(NC(=O)c3cccnc3SC)sc2c1,3,4,-11,88*,12,0,77*,10
CNC(=O)c1c(NC(=O)c2ccco2)sc2c1CCC2,0,-15,7,78*,-14,1,45,1
O=C(C1CCC(=O)N(C2CC2)C1)N1CCC(Oc2ccccc2F)CC1 (stereo not drawn),0,-10,-2,2,10,1,/,/
C=CCn1c(O)c2ccc(C(=O)N=NC(=O)c3ccc(F)cc3)cc2c1O,1,-3,-9,43,-20,0,/,/
COc1cc2c(cc1OC)CN(C(=O)CN1C(=O)c3ccc([N+](=O)[O-])cc3C1=O)CC2,1,2,-29,98*,-34,0,45,37*
O=C(NCCCN1CCOCC1)c1ccc(Cl)cc1[N+](=O)[O-],1,19,-6,106*,-19,0,36,7
CC(C)Oc1ccc(C(=O)Nc2cccc3cccnc23)cc1,-2,25,-20,79*,19,6,7,-7
CC(=O)c1sc(NC(=O)C2(F)C(F)(F)C(F)(F)C(F)(F)C(F)(F)C2(F)F)nc1C,9,-5,16,80*,35,3,71*,26*
Cc1cc(C)c2nc(N3CCN(C(=O)c4ccco4)CC3)sc2c1,3,-28,-14,82*,-23,1,22,5
CCC(=O)OCCNc1cc(SCCC(=O)OC)c2nonc2c1[N+](=O)[O-],1,-8,-2,84*,-20,5,59*,78*
CN(C)S(=O)(=O)c1cccc2c1C(=O)c1ccccc1C2=O,1,-5,-7,105*,-14,0,20,17
O=C1C(=O)c2ccccc2C(O)=C1CCCCl,/,/,-7,80*,-10,-2,77*,96*
O=C(O)c1ccc(NC2=C(n3nnc4ccccc43)C(=O)c3ccccc3C2=O)cc1,2,-8,6,174*,-13,-1,53,56*
O=C(/C=C/c1ccc([N+](=O)[O-])cc1)Nc1cccnc1,12,5,-14,95*,8,-2,44,27*
COc1ccc(CCn2c(=N)c(S(=O)(=O)c3ccccc3)cc3c(=O)n4ccccc4nc32)cc1,2,-10,-6,8,-14,2,/,/
C/C(=N\Nc1cc(C)nc(-c2ccccc2O)n1)c1ccccc1,12,29,-31,10,-63,11,/,/
Cc1ccc2nc3c(cc(C(=O)NCC4CCCO4)c(=N)n3CCCOC(C)C)c(=O)n2c1 (stereo not drawn),9,-4,-7,82*,-15,1,51,85*
O=[N+]([O-])c1cccc(-c2ccc3nnc(SCc4ccccn4)n3n2)c1,3,-7,-11,77*,-18,0,45,36*
COc1ccc(-c2cc(C(=O)N3CCC3)c3ccccc3n2)cc1OC,7,17,7,15,-5,0,/,/
CCC(=O)Nc1ccc2oc(-c3ccccc3Br)nc2c1,26,2,5,84*,23,-1,51,0
OCCN1CCN(CC(O)COc2ccc(C34CC5CC(CC(C5)C3)C4)cc2)CC1 (stereo not drawn),20,-6,9,10,-7,18,/,/
CC(NC(=O)c1ccccc1NC(=O)CN1CCN(c2ccccc2O)CC1)c1ccccc1 (stereo not drawn),25,36,-28,4,4,3,/,/
COC(=O)/C=C1\Nc2ccc(Cl)cc2C(=O)NC1=O,0,-16,/,/,/,/,/,/
SMILES,TAAR1 agonist,TAAR1 antagonist,CHO parental Ca,OX1R antag-1,OX1R antag-2,NTR1 ag,OX1R HTRF conf,CHO-K1 HTRF
COC(=O)[C@]12C[C@H](CC(=O)N3CCN(C(=O)C4CC4)CC3)C(=O)N(Cc3ccccc3)C1=C[C@H](C(C)(C)C)O[C@@H]2C,2,5,/,/,/,/,/,/
COc1ccc(N2CCN(C(=O)COC(=O)CCOc3ccccc3C)CC2)cc1,6,-15,-18,16,-18,-1,/,/
COC(=O)C1=C(C)N(C)C(=NCc2ccccc2C(F)(F)F)NC1c1ccc(Cl)cc1 (stereo not drawn),15,15,/,/,/,/,/,/
COc1ccccc1C(=O)NCC(=O)N=Nc1c(O)n(C(C)C)c2ccccc12,2,17,-24,93*,1,4,76*,5
CC[n+]1c(/C=C/c2ccc(N(C)C)cc2)ccc2ccccc21,-1,1,33,94*,20,/,82*,103*
O=C(Nc1ccc2oc(-c3ccccc3)nc2c1)c1cccs1,10,14,-14,82*,17,6,48,7
COc1ccc(-n2nc([N+](=O)[O-])c(=NCCc3ccc(OC)c(OC)c3)n2O)cc1,5,-20,1,84*,-9,1,46,54*
Cc1[nH]c2ccccc2c1C(=O)c1c(N)[nH]c(C(=O)c2ccccc2)c1-c1ccc(Cl)cc1,10,-14,/,/,/,/,/,/
O=C(NCC1CC1)[C@]1(C(F)(F)F)C[C@H](CCC2CCCCC2)CCCO1,5,-15,2,12,-27,2,/,/
Cn1nnc(NC(=O)c2ccc([N+](=O)[O-])cc2Cl)n1,4,5,15,94*,16,-1,66*,53*
COCCCNC(=O)c1c(N)n(-c2ccc3c(c2)OCO3)c2nc3ccccc3nc12,21,35,-15,104*,-6,4,29,1
O=C(CCc1nnc(-c2ccc3c(c2)OCO3)o1)N1CCC(c2ccc(F)cc2)C1 (stereo not drawn),3,-12,0,12,-28,2,/,/
CCOc1ccccc1NC(=S)NNS(=O)(=O)c1c(C)cc(C)cc1C,1,-15,-3,97*,-13,0,26,4
O=C(Nc1ccc(F)cc1F)C1CCCN1S(=O)(=O)c1cccc2nsnc12 (stereo not drawn),0,-5,-7,77*,4,0,59*,27*
COc1ccc(Br)cc1/C=C/C(=O)Nc1ccc(C)cc1,-2,30,-26,95*,-10,4,69*,22*
Cc1[nH]c2c(C)cccc2c1CCNC(=O)c1ccc2c(c1[N+](=O)[O-])C(=O)c1ccccc1C2=O,4,20,2,75,5,4,/,/
C/C(=N\NC(=O)c1cc([N+](=O)[O-])cc([N+](=O)[O-])c1)c1ccco1,5,5,-8,81*,-19,3,56*,89*
O=C1CS/C(=N/N=C/c2cccs2)N1Cc1ccc(F)cc1,-2,13,6,18,15,0,/,/
